Screens: PubChem, Johns Hopkins Ion Channel Center
hERG rescue: hERG (human) protection from proarrhythmic block; Q12809; CHO-hERG, FluxOR thallium flux, dofetilide IC70 present; activation (rescue from dofetilide block), less the hit threshold, % at 10 µM; hit rate 0.51% among 310,000; AID 1511;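 active = activation above the mean of controls blocked by dofetilide plus 5 SD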;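 also: thallium influx through hERG after potassium depolarization seen as dye fluorescence rise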
Kir21 inh: Kir2.1 (mouse) channel inhibition | P35561 | hit rate 0.85% among 310,000 | HEK293-Kir2.1, FluxOR thallium flux fluorescence; stronger effect = lower value | AID 1672 | B-score at 10 µM;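 active = fluorescence ratio B-score at or below minus 3 SD of library scores, with starting-brightness B-score within 2 SD, cut at about -4.2 in these data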;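 also: channel flux triggered by added potassium and thallium sulfate stimulus; B-score of peak minus minimum fluorescence over baseline after thallium stimulus; more negative B-score means stronger Kir2.1 block with less thallium influx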
KCNK9 inh-1: inhibitors of human KCNK9 two-pore domain potassium channel; HEK293 KCNK9, FluxOR thallium flux fluorescence; stronger effect = lower value; B-score at 10 µM; hit rate 1.2% among 310,000; AID 488922;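 active = ratio B-score over 3 SD below the library mean, with starting fluorescence within 5 SD of its mean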;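 also: negative B-score means less thallium flux so channel inhibition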
KCNQ1 act: potentiators or activators of human KCNQ1 potassium channel. hit rate 0.35% among 310,000. CHO-K1 KCNQ1, thallium flux FluxOR fluorescence; stronger effect = higher value. B-score at 10 µM;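 active = fluorescence ratio B-score, a plate-corrected score, at least three library SD, with initial intensity B-score within 5 SD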
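Assay system: CHO-K1 cells stably expressing KCNQ1. Medium: assay buffer for compound exposure, DMSO matched across wells. Timing: 37 °C overnight plating, 90-min dark dye load, 20-min compound pretreatment. Signal: kinetic FluxOR fluorescence, 10 s baseline plus 110 s post-stimulus.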
KCNQ1 inh: blocks the human KCNQ1 potassium channel; P51787; CHO-K1 KCNQ1, FluxOR thallium flux fluorescence; stronger effect = higher value; B-score at 10 µM; hit rate 1.3% among 310,000;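 active = compounds whose thallium flux B-score, printed positive for inhibition, exceeds three library SD while starting fluorescence stays within three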;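 also: channel opened by potassium depolarization with thallium stimulus after 20 min compound exposure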
KCNK3 block: human KCNK3 channel inhibition, primary screen; O14649; hit rate 0.84% among 340,000; CHO-KCNK3 thallium flux, FluxOR fluorescence; stronger effect = lower value; B-score at 10 µM;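 active = B-score under library mean minus 4 SD, starting fluorescence ratio at most library mean plus 5 SD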;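 also: more negative B-score means stronger inhibition of thallium flux through KCNK3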
Target sequence (O14649 whole entry, looked up): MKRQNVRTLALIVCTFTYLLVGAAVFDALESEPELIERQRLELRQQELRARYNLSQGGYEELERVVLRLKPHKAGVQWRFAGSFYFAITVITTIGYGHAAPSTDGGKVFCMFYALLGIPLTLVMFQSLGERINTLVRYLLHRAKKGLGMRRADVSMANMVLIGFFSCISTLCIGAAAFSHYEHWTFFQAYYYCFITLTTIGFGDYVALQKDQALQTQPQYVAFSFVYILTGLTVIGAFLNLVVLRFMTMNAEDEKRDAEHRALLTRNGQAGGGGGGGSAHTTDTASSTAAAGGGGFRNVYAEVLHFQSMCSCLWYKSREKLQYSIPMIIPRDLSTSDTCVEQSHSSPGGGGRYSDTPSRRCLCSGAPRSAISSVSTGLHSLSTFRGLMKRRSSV
hERG ctr: hERG (human) inhibition as Kir2.1 counter-screen; shares compounds with Kir21 inh; hERG-expressing cells, thallium flux; inhibition, % at 10 µM; hit rate 20% among 320; AID 2236;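 also: host cells are CHO cells stably expressing hERG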
KCNK9 inh-2: tests whether Kir2.1 inhibitors also affect human KCNK9 | KCNK9-expressing cells, ion flux inhibition | AID 2329 | hit rate 5% among 320 | inhibition, % at 10 µM | shares compounds with Kir21 inh
Kir2-1 patch inh: blocks mouse Kir2.1 current in automated electrophysiology | shares compounds with Kir21 inh | Kir2.1 cells, automated patch-clamp current inhibition | inhibition, % at 25 µM | hit rate 71% among 320 | AID 463252
Hits are given with their value; - = inactive; . = not tested or not shown. Hits are enriched below; roughly 3.7% of the tested compounds scored in any of these assays. Unless noted, no rule for the calls is given here.

SMILES	hERG rescue	Kir21 inh	KCNK9 inh-1	KCNQ1 act	KCNQ1 inh	KCNK3 block	hERG ctr	KCNK9 inh-2	Kir2-1 patch inh
c1ccc(-c2ccccc2OCCOCCN2CCc3ccccc3C2)cc1	-	-8.3	-	-	-	-	66%	-	39%
Cc1ccc2nc(SCC3CCCCO3)[nH]c2c1 (stereo not drawn)	-	-	-	-	-	-	.	.	.
CCN(CC(=O)Nc1cc(S(=O)(=O)N2CCOCC2)ccc1Cl)Cc1ccccc1	.	.	.	.	.	-	.	.	.
CCOC(=O)c1nnn(-c2nonc2N)c1CSc1ccc(C)cc1	-	-8.5	-	-	-	-	-	-	8.6%
COc1cc(C(C)=O)ccc1OCC(O)CN1CCN(c2ccc(F)cc2)CC1 (stereo not drawn)	-	-	-	-	-	-	.	.	.
COc1ccccc1NC(=O)COc1ccc(Br)cc1CNC1CCCC1	-	-	-	-	-	-	.	.	.
CC(=O)N(c1ccccc1C)C1CCCC1	-	-	-	-	-	-	.	.	.
CC(C)Oc1cccc(C(=O)N/N=C/c2coc3ccccc3c2=O)c1	-	-	-	-	-	-	.	.	.
COc1ccc(CCN2CCCC(CN(C)Cc3cccc(OC)c3)C2)cc1 (stereo not drawn)	-	-9.5	-	-	-	-	-	-	37%
C=C1CCN([C@@H](C)C(=O)NCCCCCC)S(=O)(=O)c2ccccc21	-	-	-	-	-	-	.	.	.
O=C(CN(Cc1ccccc1)C(=O)c1csnn1)NCc1ccccc1	-	-	-	-	-	-	.	.	.
OCc1cc(C(O)CNCCCCCCOCCCCc2ccccc2)ccc1O (stereo not drawn)	-	-5.3	-	-	-	-	-	-	22.7%
Nc1ccc(-c2ccc(N)cc2C(F)(F)F)c(C(F)(F)F)c1	-	-6.4	-	-	-	-	-	48%	-
Cc1ccc(S(=O)(=O)Oc2ccccc2/C=N/N=C(N)N)cc1	-	-11	-	-	-	-	61%	-	-
Cc1cccn2c(=O)c3cc(S(=O)(=O)c4ccc(Br)cc4)c(=N)n(C4CCCC4)c3nc12	-	-	-	-	-	-	-	-	-
Clc1ccc(CNC2CCN(Cc3ccccc3)CC2)cc1	-	-13	-	-	-	-	58%	-	55%
COc1ccc(C2(C)NC(=O)N(CC(=O)NC(C)c3ccc(CC(C)C)cc3)C2=O)cc1 (stereo not drawn)	-	-	-	-	-	-	.	.	.
Cc1ccc(O)c(NC(=O)c2ccco2)c1	-	-	-	-	-	-	.	.	.
O=C(COC(=O)c1cc(S(=O)(=O)N2CCOCC2)ccc1O)Nc1cc(S(=O)(=O)N2CCCC2)ccc1Cl	-	-	-	-	-	-	.	.	.
COc1cccc(-c2nn3c(-c4ccccn4)nnc3s2)c1	-	-	-	-	-	-	.	.	.
N#Cc1cccc(NC(=O)c2nc(-c3ccccc3)n(-c3ccccc3)n2)c1	7.1	-	-	-	-	-	.	.	.
COc1ccc(C(C(=O)NC(C)(C)C)N(C(=O)CCC(=O)Nc2cc(C)on2)c2cccc(F)c2)cc1 (stereo not drawn)	7.1	-	-	24	-	-	.	.	.
CN(C)S(=O)(=O)c1cccc(C(=O)Nc2cc3c(cc2C(=O)O)OCCCO3)c1	-	-	-	-	-	-	.	.	.
CCOC(=O)c1ccc(NCC(O)COc2ccccc2)cc1 (stereo not drawn)	-	-	-	-	-	-	.	.	.
NC(=O)[C@@H]1CCCN1Cc1c(C(=O)N2CCc3ccccc3C2)nc2ccc(Cl)cn12	-	-	-	-	-	-	.	.	.
SMILES	hERG rescue	Kir21 inh	KCNK9 inh-1	KCNQ1 act	KCNQ1 inh	KCNK3 block	hERG ctr	KCNK9 inh-2	Kir2-1 patch inh
CC(C)(C)NCC(O)(c1ccc(Cl)cc1)c1ccc(Cl)cc1	-	-	-	-	-	-	.	.	.
O=S(=O)(c1ccccc1F)N1CCCc2ccccc21	-	-6.13	-	-	-	-	-	-	32.5%
COCCNC(=O)c1cc(S(=O)(=O)N2CCCCC2)ccc1N1CCOCC1	-	-	-	-	-	-	.	.	.
CN(C)C(=O)c1ccccc1Sc1cc(Cl)ccc1Cl	-	-6.7	-	-	-	-	-	-	20%
CC(NS(=O)(=O)c1ccc(Br)s1)c1ccccc1 (stereo not drawn)	-	-7.42	-	-	-	-	-	-	43.7%
O=C(Nc1ccccc1C(=O)NCc1ccccc1)C1=CSCCO1	-	-	-	-	-	-	.	.	.
CC(=O)N1CCN(C(=O)c2ccc(S(=O)(=O)Nc3cccc(C(F)(F)F)c3)cc2)CC1	-	-	-	-	-	-	-	-	-
c1ccc(COc2ccc(OCCCNC3CCCC3)cc2)cc1	-	-8.8	-	-	-	-	47.0%	-	26.0%
COc1ccc(Br)cc1S(=O)(=O)N1CCOCC1	-	-	-	-	-	-	.	.	.
Cc1ccc2nc(NCCc3ccccc3)c3nncn3c2c1	-	-	-	-	-	-	.	.	.
Cc1ccc(S(=O)(=O)NC(C)c2ccccc2)cc1[N+](=O)[O-] (stereo not drawn)	-	-7.99	-	-	-	-	-	-	29.9%
CCCCCCCn1c(=N)n(CC(=O)c2ccco2)c2ccccc21	-	-10	-	-	-	-	67%	-	6.9%
CCCC/C(O)=C1\C(=O)CCCC1=NCCc1c(C)[nH]c2ccc(OC)cc12	-	-	-	-	-	-	.	.	.
CN(/C=C/C(=C\C=[N+](C)c1ccccc1)OCCCS(=O)(=O)[O-])c1ccccc1	-	-	-	-	6	-	.	.	.
O=C1c2cccc(Cl)c2C(=O)N1c1ccccn1	-	-	-	-	-	-	.	.	.
CSc1ccc(S(=O)(=O)NC(C)c2ccccc2)cc1 (stereo not drawn)	-	-7.26	-	-	-	-	-	-	63.1%
CC(Oc1ccc(Br)cc1)C(=O)Nc1nnc(C2CC2)s1 (stereo not drawn)	-	-	-	-	-	-	.	.	.
COc1ccc([C@H]2CC(=O)C=C(/C=C/Cc3ccccc3)C2)cc1	.	.	.	.	.	-	.	.	.
Cc1onc(-c2c(Cl)cccc2Cl)c1C(=O)N1CCOCC1	-	-	-	-	-	-	.	.	.
CCCN1CCC(NC23CC4CC(CC(C4)C2)C3)CC1	-	-9.82	-	-	-	.	-	-	41.1%
C#Cc1ccc2c(c1)COc1c3ccccc3nn1-2	-	-	-	-	-	-	.	.	.
Cc1[nH]n(-c2ccccc2)c(=O)c1C(c1cccc([N+](=O)[O-])c1)c1c(C)[nH]n(-c2ccccc2)c1=O	-	-	-	-	-	-	.	.	.
CN(C)CCCOc1ccc(C(C)(C)c2ccccc2)cc1	-	-6.6	-	-	-	-	-	-	39%
CCN(C[C@H]1N[C@@](C)(C(=O)OC)[C@H]2C(=O)N(C)C(=O)[C@@H]12)C(=O)COC	.	.	.	.	.	-	.	.	.
CCN(CC)c1ccc2c(-c3ccc(S(=O)(=O)O)cc3S(=O)(=O)[O-])c3ccc(=[N+](CC)CC)cc-3oc2c1	-	-	-	-	25	-	.	.	.
